Measured values: ChEMBL document CHEMBL2375276, “Antibacterial oxazolidinone analogues having a N-hydroxyacetyl-substituted seven-membered [1,2,5]triazepane or [1,2,5]oxadiazepane C-ring unit” (Eur J Med Chem, 2013)
Values after ≈ are worked out from the molar mass of the structure shown.

Tests used:
Type in all cases: functional
[1] = tested on: Moraxella catarrhalis; experiment: Antibacterial activity against Moraxella catarrhalis SR26840 clinical isolate assessed as growth inhibition by CLSI broth microdilution method
How it was run: (§1)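 MIC by CLSI broth microdilution in cation-adjusted Mueller-Hinton broth; S. pneumoniae medium supplemented with 5% lysed horse blood.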

[2] = tested on: Enterococcus faecium; experiment: Antibacterial activity against Enterococcus faecium SR7940 clinical isolate assessed as growth inhibition by CLSI broth microdilution method; how it was run: as §1
[3] = tested on: Staphylococcus aureus; experiment: Antibacterial activity against Staphylococcus aureus SR20549 clinical isolate assessed as growth inhibition by CLSI broth microdilution method; how it was run: as §1
[4] = tested on: Staphylococcus aureus; experiment: Antibacterial activity against methicillin-resistant Staphylococcus aureus SR3637 infected in JCL/ICR mouse systemic infection model assessed as mortality administered as iv measured over 7 days; conditions: 168 h
How it was run: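 Five-week-old male JCL/ICR mice (20–25 g), five per group. Infected intraperitoneally with 0.5 or 1.0 mL bacterial suspension (about 100× LD50). Intravenous dosing 1 h post-infection. Mortality followed 7 days; ED50 with 95% confidence limits by logit method.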

[5] = tested on: Enterococcus faecalis; experiment: Antibacterial activity against Enterococcus faecalis SR1004 clinical isolate assessed as growth inhibition by CLSI broth microdilution method; how it was run: as §1
[6] = tested on: Staphylococcus aureus; experiment: Antibacterial activity against linezolid-resistant Staphylococcus aureus NRS271 assessed as growth inhibition by CLSI broth microdilution method
How it was run: (§2)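 MIC by CLSI broth microdilution in cation-adjusted Mueller-Hinton broth. Lowest concentration inhibiting growth taken as MIC.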

[7] = tested on: Staphylococcus aureus; experiment: Antibacterial activity against methicillin-resistant Staphylococcus aureus SR3637 assessed as growth inhibition by CLSI broth microdilution method; how it was run: as §2
[8] = tested on: Haemophilus influenzae; experiment: Antibacterial activity against Haemophilus influenzae SR27914 clinical isolate assessed as growth inhibition by CLSI broth microdilution method
How it was run: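 MIC by CLSI broth microdilution using Haemophilus test medium.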

[9] = tested on: Staphylococcus aureus; experiment: Antibacterial activity against Staphylococcus aureus Smith assessed as growth inhibition by CLSI broth microdilution method; how it was run: as §1
[10] = tested on: Streptococcus pneumoniae; experiment: Antibacterial activity against Streptococcus pneumoniae SR26207 clinical isolate assessed as growth inhibition by CLSI broth microdilution method; how it was run: as §1
[11] = tested on: Staphylococcus aureus; experiment: Antibacterial activity against methicillin-resistant Staphylococcus aureus SR3637 infected in JCL/ICR mouse systemic infection model assessed as mortality administered as po measured over 7 days; conditions: 168 h
How it was run: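 Five-week-old male JCL/ICR mice (20–25 g), five per group. Infected intraperitoneally with 0.5 or 1.0 mL bacterial suspension (about 100× LD50). Oral dosing 1 h post-infection. Mortality followed 7 days; ED50 with 95% confidence limits by logit method.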

[12] = tested on: Streptococcus pneumoniae; experiment: Ratio of linezolid MIC to compound MIC for Streptococcus pneumoniae SR26207 clinical isolate
[13] = tested on: Haemophilus influenzae; experiment: Ratio of linezolid MIC to compound MIC for Haemophilus influenzae SR27914 clinical isolate
[14] = tested on: Moraxella catarrhalis; experiment: Ratio of linezolid MIC to compound MIC for Moraxella catarrhalis SR26840 clinical isolate
[15] = tested on: Haemophilus influenzae; experiment: Ratio of eperezolid MIC to compound MIC for Haemophilus influenzae SR27914 clinical isolate
[16] = tested on: Moraxella catarrhalis; experiment: Ratio of eperezolid MIC to compound MIC for Moraxella catarrhalis SR26840 clinical isolate
[17] = tested on: Enterococcus faecium; experiment: Ratio of linezolid MIC to compound MIC for Enterococcus faecium SR7940 clinical isolate
[18] = tested on: Staphylococcus aureus; experiment: Ratio of linezolid MIC to compound MIC for Staphylococcus aureus Smith
[19] = tested on: Enterococcus faecalis; experiment: Ratio of linezolid MIC to compound MIC for Enterococcus faecalis SR1004 clinical isolate
[20] = tested on: Enterococcus faecalis; experiment: Ratio of eperezolid MIC to compound MIC for Enterococcus faecalis SR1004 clinical isolate
[21] = tested on: Enterococcus faecium; experiment: Ratio of eperezolid MIC to compound MIC for Enterococcus faecium SR7940 clinical isolate
[22] = tested on: Staphylococcus aureus; experiment: Ratio of linezolid MIC to compound MIC for Staphylococcus aureus SR20549 clinical isolate
[23] = tested on: Staphylococcus aureus; experiment: Ratio of eperezolid MIC to compound MIC for Staphylococcus aureus SR20549 clinical isolate
[24] = tested on: Staphylococcus aureus; experiment: Ratio of eperezolid MIC to compound MIC for Staphylococcus aureus Smith
[25] = tested on: Streptococcus pneumoniae; experiment: Ratio of eperezolid MIC to compound MIC for Streptococcus pneumoniae SR26207 clinical isolate

Compound	MIC [1] [µg/mL]	MIC [2] [µg/mL]	MIC [3] [µg/mL]	ED50 [4] [mg/kg]	MIC [5] [µg/mL]	MIC [6] [µg/mL]	MIC [7] [µg/mL]	MIC [8] [µg/mL]	MIC [9] [µg/mL]	MIC [10] [µg/mL]	Ratio [12]	Ratio [13]	Ratio [14]	Ratio [15]	Ratio [16]	Ratio [17]	Ratio [18]	Ratio [19]	Ratio [20]	Ratio [21]	also measured
O=C(CO)N1CCN(c2c(F)cc(N3C[C@H](Cn4ccnn4)OC3=O)cc2F)CCN1	4 (≈ 9.14 µM)	1 (≈ 2.29 µM)	1 (≈ 2.29 µM)	1.71	1 (≈ 2.29 µM)	16 (≈ 36.6 µM)	1 (≈ 2.29 µM)	8 (≈ 18.3 µM)	2 (≈ 4.57 µM)	0.5 (≈ 1.14 µM)	–	–	–	–	–	–	–	–	–	–	–
O=C(CO)N1CCN(c2c(F)cc(N3C[C@H](CNc4ccon4)OC3=O)cc2F)CCN1	16 (≈ 35.4 µM)	1 (≈ 2.21 µM)	0.5 (≈ 1.11 µM)	2.18	0.25 (≈ 0.553 µM)	8 (≈ 17.7 µM)	0.5 (≈ 1.11 µM)	16 (≈ 35.4 µM)	0.5 (≈ 1.11 µM)	0.125 (≈ 0.276 µM)	–	–	–	–	–	–	–	–	–	–	ED50 [11]: 2.83 mg/kg
O=C(CO)N1CCN(c2c(F)cc(N3C[C@H](CNc4ccon4)OC3=O)cc2F)CCO1	4 (≈ 8.82 µM)	1 (≈ 2.21 µM)	0.25 (≈ 0.551 µM)	> 10	0.5 (≈ 1.1 µM)	8 (≈ 17.6 µM)	0.25 (≈ 0.551 µM)	16 (≈ 35.3 µM)	0.5 (≈ 1.1 µM)	0.25 (≈ 0.551 µM)	–	–	–	–	–	–	–	–	–	–	–
CC(=S)NC[C@H]1CN(c2ccc(N3CCNN(C(=O)CO)CC3)c(F)c2)C(=O)O1	1 (≈ 2.35 µM)	0.5 (≈ 1.18 µM)	0.5 (≈ 1.18 µM)	2.95	0.5 (≈ 1.18 µM)	8 (≈ 18.8 µM)	0.25 (≈ 0.588 µM)	2 (≈ 4.7 µM)	0.25 (≈ 0.588 µM)	≤ 0.063	4	4	4	4	4	4	4	4	4	4	ED50 [11]: > 10 mg/kg; Ratio [22]: 4; Ratio [23]: 4; Ratio [24]: 4; Ratio [25]: 4
CC(=S)NC[C@H]1CN(c2cc(F)c(N3CCNN(C(=O)CO)CC3)c(F)c2)C(=O)O1	0.5 (≈ 1.13 µM)	0.125 (≈ 0.282 µM)	0.125 (≈ 0.282 µM)	2.95	0.25 (≈ 0.564 µM)	1 (≈ 2.25 µM)	0.125 (≈ 0.282 µM)	2 (≈ 4.51 µM)	0.25 (≈ 0.564 µM)	0.063 (≈ 0.142 µM)	4	4	4	4	4	4	4	4	4	4	ED50 [11]: 9.83 mg/kg; Ratio [22]: 4; Ratio [23]: 4; Ratio [24]: 4; Ratio [25]: 4
CC(=S)NC[C@H]1CN(c2cc(F)c(N3CCON(C(=O)CO)CC3)c(F)c2)C(=O)O1	1 (≈ 2.25 µM)	0.25 (≈ 0.562 µM)	0.125 (≈ 0.281 µM)	–	0.25 (≈ 0.562 µM)	2 (≈ 4.5 µM)	–	4 (≈ 9 µM)	0.25 (≈ 0.562 µM)	0.063 (≈ 0.142 µM)	4	4	4	4	4	4	4	4	4	4	Ratio [22]: 4; Ratio [23]: 4; Ratio [24]: 4; Ratio [25]: 4
COC(=S)NC[C@H]1CN(c2cc(F)c(N3CCON(C(=O)CO)CC3)c(F)c2)C(=O)O1	1 (≈ 2.17 µM)	0.25 (≈ 0.543 µM)	0.25 (≈ 0.543 µM)	–	0.5 (≈ 1.09 µM)	2 (≈ 4.34 µM)	–	4 (≈ 8.69 µM)	0.25 (≈ 0.543 µM)	0.125 (≈ 0.271 µM)	4	4	4	4	4	4	4	4	4	4	Ratio [22]: 4; Ratio [23]: 4; Ratio [24]: 4; Ratio [25]: 4
O=C(CO)N1CCN(c2ccc(N3C[C@H](Cn4ccnn4)OC3=O)cc2F)CCN1	8 (≈ 19.1 µM)	4 (≈ 9.54 µM)	2 (≈ 4.77 µM)	0.77	4 (≈ 9.54 µM)	64 (≈ 153 µM)	–	16 (≈ 38.1 µM)	4 (≈ 9.54 µM)	1 (≈ 2.38 µM)	–	–	–	–	–	–	–	–	–	–	–
